Laboratory results: ChEMBL document CHEMBL3817823 (J Med Chem, 2016)
Values after ≈ are worked out from the molar mass of the structure shown. Active and inactive are the calls of the source. The calls are words filed in the database; no cut-off is given here.

Columns and labels:
[1] = molecular target: Histone-lysine N-methyltransferase, H3 lysine-36 specific (Homo sapiens) (UniProt Q96L73); assay: Inhibition of NSD1 (unknown origin) at 1 to 50 uM by TCA precipitation assay
[2] = molecular target: Histone-lysine N-methyltransferase 2C (Homo sapiens) (UniProt Q8NEZ4); assay: Inhibition of MLL3 (unknown origin) at 1 to 50 uM by scintillation proximity assay
[3] = molecular target: Protein arginine N-methyltransferase 8 (Homo sapiens) (UniProt Q9NR22); assay: Inhibition of PRMT8 (unknown origin) at 1 to 50 uM by scintillation proximity assay
[4] = molecular target: N-lysine methyltransferase SMYD2 (Homo sapiens, UniProt Q9NRG4); details: KYSE-150, 0.5 to 10 uM
[5] = molecular target: Protein N-lysine methyltransferase METTL21A (Homo sapiens) (UniProt Q8WXB1); assay: Inhibition of METTL21A (unknown origin) at 1 to 50 uM by TCA precipitation assay
Mus musculus [6] = assay: Toxicity in human KYSE-150 cells xenografted BALB/c mouse assessed as body weight loss at 500 mg/kg, po administered qd in presence of doxorubicin relative to control; format: organism-based; details: in vivo
Method in brief: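 Mice bore subcutaneous KYSE-150-derived tumor xenografts; dosing began day 4 after inoculation. Groups: vehicle (Solutol/ethanol/water 1:1:8 iv qd plus saline iv at day 4); compound 500 mg/kg po qd; doxorubicin 10 mg/kg iv once at day 4; combination. Treatment-related body weight loss was recorded.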

[7] = molecular target: Histone-lysine N-methyltransferase KMT5C (Homo sapiens) (UniProt Q86Y97); assay: Inhibition of SUV420H2 (unknown origin) at 1 to 50 uM by scintillation proximity assay
[8] = molecular target: DNA (cytosine-5)-methyltransferase 1 (Homo sapiens) (UniProt P26358); assay: Inhibition of DNMT1 (unknown origin) at 1 to 50 uM by scintillation proximity assay
KYSE-150 [9] = assay: Antitumor activity against human KYSE-150 cells xenografted in BALB/c mouse assessed as reduction in tumor area at 500 mg/kg, po administered qd relative to control; format: functional, organism-based
Method in brief: (§1)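 Mice carrying subcutaneous KYSE-150 xenografts; dosing began day 4 after inoculation. Arms: vehicle (Solutol/ethanol/water 1:1:8 iv qd, plus saline iv once at day 4), inhibitor 500 mg/kg po qd, doxorubicin 10 mg/kg iv once at day 4, or the combination. Tumor area tracked (mean ± SEM); final tumor weight gives T/C; Dunn's method versus vehicle.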

[10] = molecular target: Protein arginine N-methyltransferase 3 (Homo sapiens) (UniProt O60678); assay: Inhibition of PRMT3 (unknown origin) at 1 to 50 uM by scintillation proximity assay
Mus musculus [11] = assay: Time>IC50 for cellular methylation in BALB/c mouse at 10 mg/kg, po qd
Method in brief: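 Mice were dosed orally once daily at 10–100 mg/kg. Time at steady state with unbound exposure covering the cellular In-Cell Western AHNAK methylation IC50 was estimated.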

A2780 = assay: Induction of apoptosis in human A2780 cells assessed as caspase 3/7 activation up to 20 uM after 2 days by […]; format: functional, cell-based
Mus musculus [12] = assay: In vivo inhibition of SMYD2 expressed in human KYSE-150 cells xenografted in BALB/c nude mouse assessed as suppression of AHNAK methylation at 100 mg/kg, po administered qd for 3 days by dot-blot analysis relative to untreated control; format: functional
Method in brief: (§2)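 Mice with subcutaneous KYSE-150 tumor xenografts dosed orally once daily for 3 days (vehicle PEG 400/water 8:2), n = 12 per group; tumors then harvested and AHNAK methylation measured ex vivo by dot blot with SY46 antibody; group means ± SD, Student's t test versus vehicle.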

KYSE-150 [13] = assay: Antitumor activity against human KYSE-150 cells xenografted in BALB/c mouse assessed as reduction in tumor weight at 10 mg/kg, iv administered once at day 4 relative to control; format: functional, organism-based; method in brief: as §1
Mus musculus [14] = assay: In vivo inhibition of SMYD2 expressed in human KYSE-150 cells xenografted in BALB/c nude mouse assessed as suppression of AHNAK methylation at 10 mg/kg, po administered qd for 3 days by dot-blot analysis relative to untreated control; format: functional; method in brief: as §2
[15] = molecular target: Histone-lysine N-methyltransferase EHMT2 (Homo sapiens) (UniProt Q96KQ7); assay: Inhibition of G9A (unknown origin) at 1 to 50 uM by scintillation proximity assay
[16] = molecular target: Protein arginine N-methyltransferase 6 (Homo sapiens) (UniProt Q96LA8); assay: Inhibition of PRMT6 (unknown origin) at 1 to 50 uM by scintillation proximity assay
Mus musculus [17] = assay: In vivo inhibition of SMYD2 expressed in human KYSE-150 cells xenografted in BALB/c nude mouse assessed as suppression of AHNAK methylation at 70 mg/kg, po administered qd for 3 days by dot-blot analysis relative to untreated control; format: functional; method in brief: as §2
KYSE-150 cell line = assay: Potentiation of doxorubicin-induced apoptosis in human KYSE-150 cells assessed as caspase 3/7 activation up to 20 uM after 2 days by […]; format: functional, cell-based
U2OS = assay: Potentiation of doxorubicin-induced apoptosis in human U2OS cells assessed as caspase 3/7 activation up to 20 uM after 2 days by […]; format: functional, cell-based
[18] = molecular target: N-lysine methyltransferase KMT5A (Homo sapiens) (UniProt Q9NQR1); assay: Inhibition of SETD8 (unknown origin) at 1 to 50 uM by scintillation proximity assay
[19] = molecular target: Histone-lysine N-methyltransferase ASH1L (Homo sapiens) (UniProt Q9NR48); assay: Inhibition of ASH1L (unknown origin) at 1 to 50 uM by TCA precipitation assay
[20] = molecular target: Protein N-lysine methyltransferase METTL21D (Homo sapiens) (UniProt Q9H867); assay: Inhibition of METTL21D (unknown origin) at 1 to 50 uM by TCA precipitation assay
[21] = molecular target: Protein arginine N-methyltransferase 1 (Homo sapiens) (UniProt Q99873); assay: Inhibition of PRMT1 (unknown origin) at 1 to 50 uM by scintillation proximity assay
[22] = molecular target: Histone-lysine N-methyltransferase SETD7 (Homo sapiens) (UniProt Q8WTS6); assay: Inhibition of SETD7 (unknown origin) at 1 to 50 uM by scintillation proximity assay
KYSE-150 [23] = assay: Antitumor activity against human KYSE-150 cells xenografted in BALB/c mouse assessed as reduction in tumor weight at 500 mg/kg, po administered qd in presence of doxorubicin relative to control; format: functional, organism-based; method in brief: as §1
[24] = molecular target: Histone-lysine N-methyltransferase NSD3 (Homo sapiens) (UniProt Q9BZ95); assay: Inhibition of NSD3 (unknown origin) at 1 to 50 uM by TCA precipitation assay
[25] = Aqueous solubility of the compound; format: physicochemical; details: buffer
[26] = molecular target: Histone-lysine N-methyltransferase, H3 lysine-79 specific (Homo sapiens) (UniProt Q8TEK3); assay: Inhibition of DOT1L (unknown origin) at 1 to 50 uM by TCA precipitation assay
Chain of Histone-lysine N-methyltransferase, H3 lysine-79 specific (Homo sapiens) (Q8TEK3 whole entry, looked up): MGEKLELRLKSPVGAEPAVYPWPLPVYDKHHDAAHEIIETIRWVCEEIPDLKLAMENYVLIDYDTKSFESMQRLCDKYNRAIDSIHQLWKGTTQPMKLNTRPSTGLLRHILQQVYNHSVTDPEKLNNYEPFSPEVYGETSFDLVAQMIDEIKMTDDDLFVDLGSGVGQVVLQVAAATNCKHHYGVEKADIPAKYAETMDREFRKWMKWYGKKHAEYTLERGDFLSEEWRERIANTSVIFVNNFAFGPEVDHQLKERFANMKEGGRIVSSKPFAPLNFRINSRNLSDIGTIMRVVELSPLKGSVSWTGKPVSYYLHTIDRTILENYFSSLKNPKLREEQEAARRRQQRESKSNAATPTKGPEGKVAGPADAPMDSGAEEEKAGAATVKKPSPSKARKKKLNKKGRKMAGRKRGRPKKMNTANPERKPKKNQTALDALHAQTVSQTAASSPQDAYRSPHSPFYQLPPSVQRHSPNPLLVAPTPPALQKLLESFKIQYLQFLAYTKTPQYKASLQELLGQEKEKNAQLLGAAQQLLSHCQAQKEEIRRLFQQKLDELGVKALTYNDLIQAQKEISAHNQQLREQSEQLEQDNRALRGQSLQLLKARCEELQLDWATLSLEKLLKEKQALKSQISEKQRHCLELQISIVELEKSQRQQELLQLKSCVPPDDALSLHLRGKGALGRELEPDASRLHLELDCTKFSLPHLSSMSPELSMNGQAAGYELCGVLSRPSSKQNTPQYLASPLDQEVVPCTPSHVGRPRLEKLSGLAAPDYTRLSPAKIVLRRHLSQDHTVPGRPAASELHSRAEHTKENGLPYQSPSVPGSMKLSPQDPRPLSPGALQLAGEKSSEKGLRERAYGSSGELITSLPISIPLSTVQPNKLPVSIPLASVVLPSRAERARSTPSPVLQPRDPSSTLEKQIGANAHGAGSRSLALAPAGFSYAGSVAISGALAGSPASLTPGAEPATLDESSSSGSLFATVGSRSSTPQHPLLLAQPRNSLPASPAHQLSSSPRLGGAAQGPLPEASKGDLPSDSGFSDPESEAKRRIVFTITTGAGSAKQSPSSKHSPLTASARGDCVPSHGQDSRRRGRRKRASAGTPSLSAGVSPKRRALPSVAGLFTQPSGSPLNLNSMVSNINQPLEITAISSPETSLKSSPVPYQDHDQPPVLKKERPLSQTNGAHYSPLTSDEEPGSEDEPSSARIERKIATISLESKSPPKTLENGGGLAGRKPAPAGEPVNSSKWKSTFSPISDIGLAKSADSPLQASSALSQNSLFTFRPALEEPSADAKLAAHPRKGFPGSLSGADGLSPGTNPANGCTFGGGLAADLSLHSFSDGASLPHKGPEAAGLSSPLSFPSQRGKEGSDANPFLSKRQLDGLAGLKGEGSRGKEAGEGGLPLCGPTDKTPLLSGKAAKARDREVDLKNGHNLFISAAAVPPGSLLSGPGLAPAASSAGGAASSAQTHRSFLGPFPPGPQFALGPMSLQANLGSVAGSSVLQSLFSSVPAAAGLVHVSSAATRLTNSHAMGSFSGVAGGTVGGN

Chain of Protein arginine N-methyltransferase 3 (Homo sapiens) (O60678 2-531 limits assumed): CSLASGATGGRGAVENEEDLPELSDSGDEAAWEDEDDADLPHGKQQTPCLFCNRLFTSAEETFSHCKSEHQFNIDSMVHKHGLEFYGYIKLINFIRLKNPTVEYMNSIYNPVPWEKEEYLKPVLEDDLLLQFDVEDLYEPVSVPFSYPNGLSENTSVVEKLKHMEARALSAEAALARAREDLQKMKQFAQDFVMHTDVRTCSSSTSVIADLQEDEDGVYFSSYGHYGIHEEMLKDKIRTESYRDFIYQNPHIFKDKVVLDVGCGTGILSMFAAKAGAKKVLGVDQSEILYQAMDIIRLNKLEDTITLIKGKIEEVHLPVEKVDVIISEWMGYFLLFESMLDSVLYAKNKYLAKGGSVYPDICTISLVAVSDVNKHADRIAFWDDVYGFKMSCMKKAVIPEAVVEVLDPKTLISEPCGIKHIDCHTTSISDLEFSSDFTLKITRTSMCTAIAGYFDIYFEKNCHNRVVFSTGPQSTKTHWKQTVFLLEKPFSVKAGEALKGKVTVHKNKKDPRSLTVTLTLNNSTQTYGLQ
Chain of N-lysine methyltransferase SMYD2 (Q9NRG4 whole entry): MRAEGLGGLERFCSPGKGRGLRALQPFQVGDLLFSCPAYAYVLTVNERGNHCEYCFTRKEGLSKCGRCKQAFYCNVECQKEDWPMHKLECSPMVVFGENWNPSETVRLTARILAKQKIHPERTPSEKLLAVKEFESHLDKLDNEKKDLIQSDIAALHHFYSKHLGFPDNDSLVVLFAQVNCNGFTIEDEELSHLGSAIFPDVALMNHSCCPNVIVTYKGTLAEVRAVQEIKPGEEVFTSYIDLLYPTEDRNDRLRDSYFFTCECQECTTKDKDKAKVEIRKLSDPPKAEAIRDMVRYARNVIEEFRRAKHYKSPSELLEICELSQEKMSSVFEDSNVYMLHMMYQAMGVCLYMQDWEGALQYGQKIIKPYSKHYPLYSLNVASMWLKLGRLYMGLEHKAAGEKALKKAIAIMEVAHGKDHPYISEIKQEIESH
Chain of Histone-lysine N-methyltransferase SETD7 (Homo sapiens) (Q8WTS6 whole entry): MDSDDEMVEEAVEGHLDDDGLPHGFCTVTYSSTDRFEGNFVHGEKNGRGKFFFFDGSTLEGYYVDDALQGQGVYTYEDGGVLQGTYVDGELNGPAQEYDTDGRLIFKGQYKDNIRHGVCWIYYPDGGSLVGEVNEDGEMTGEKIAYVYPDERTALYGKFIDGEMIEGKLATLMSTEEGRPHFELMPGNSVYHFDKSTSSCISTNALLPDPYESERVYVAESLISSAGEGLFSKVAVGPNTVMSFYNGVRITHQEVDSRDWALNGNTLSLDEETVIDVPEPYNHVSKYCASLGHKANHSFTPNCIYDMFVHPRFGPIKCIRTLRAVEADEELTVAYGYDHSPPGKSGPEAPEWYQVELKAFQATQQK
Chain of Histone-lysine N-methyltransferase KMT5C (Homo sapiens) (Q86Y97 whole entry, looked up): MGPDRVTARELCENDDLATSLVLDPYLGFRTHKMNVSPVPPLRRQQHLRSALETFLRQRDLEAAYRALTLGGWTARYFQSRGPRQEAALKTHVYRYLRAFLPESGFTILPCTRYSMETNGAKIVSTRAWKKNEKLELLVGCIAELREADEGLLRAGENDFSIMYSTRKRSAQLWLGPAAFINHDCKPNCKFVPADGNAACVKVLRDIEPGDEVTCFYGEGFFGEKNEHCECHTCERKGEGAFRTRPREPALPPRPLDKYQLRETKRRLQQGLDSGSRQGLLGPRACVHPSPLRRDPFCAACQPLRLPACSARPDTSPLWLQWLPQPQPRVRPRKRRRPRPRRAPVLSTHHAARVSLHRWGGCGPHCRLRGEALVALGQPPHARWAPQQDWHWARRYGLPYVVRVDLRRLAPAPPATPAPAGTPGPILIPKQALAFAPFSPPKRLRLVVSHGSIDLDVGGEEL
Chain of Histone-lysine N-methyltransferase NSD3 (Homo sapiens) (Q9BZ95 whole entry): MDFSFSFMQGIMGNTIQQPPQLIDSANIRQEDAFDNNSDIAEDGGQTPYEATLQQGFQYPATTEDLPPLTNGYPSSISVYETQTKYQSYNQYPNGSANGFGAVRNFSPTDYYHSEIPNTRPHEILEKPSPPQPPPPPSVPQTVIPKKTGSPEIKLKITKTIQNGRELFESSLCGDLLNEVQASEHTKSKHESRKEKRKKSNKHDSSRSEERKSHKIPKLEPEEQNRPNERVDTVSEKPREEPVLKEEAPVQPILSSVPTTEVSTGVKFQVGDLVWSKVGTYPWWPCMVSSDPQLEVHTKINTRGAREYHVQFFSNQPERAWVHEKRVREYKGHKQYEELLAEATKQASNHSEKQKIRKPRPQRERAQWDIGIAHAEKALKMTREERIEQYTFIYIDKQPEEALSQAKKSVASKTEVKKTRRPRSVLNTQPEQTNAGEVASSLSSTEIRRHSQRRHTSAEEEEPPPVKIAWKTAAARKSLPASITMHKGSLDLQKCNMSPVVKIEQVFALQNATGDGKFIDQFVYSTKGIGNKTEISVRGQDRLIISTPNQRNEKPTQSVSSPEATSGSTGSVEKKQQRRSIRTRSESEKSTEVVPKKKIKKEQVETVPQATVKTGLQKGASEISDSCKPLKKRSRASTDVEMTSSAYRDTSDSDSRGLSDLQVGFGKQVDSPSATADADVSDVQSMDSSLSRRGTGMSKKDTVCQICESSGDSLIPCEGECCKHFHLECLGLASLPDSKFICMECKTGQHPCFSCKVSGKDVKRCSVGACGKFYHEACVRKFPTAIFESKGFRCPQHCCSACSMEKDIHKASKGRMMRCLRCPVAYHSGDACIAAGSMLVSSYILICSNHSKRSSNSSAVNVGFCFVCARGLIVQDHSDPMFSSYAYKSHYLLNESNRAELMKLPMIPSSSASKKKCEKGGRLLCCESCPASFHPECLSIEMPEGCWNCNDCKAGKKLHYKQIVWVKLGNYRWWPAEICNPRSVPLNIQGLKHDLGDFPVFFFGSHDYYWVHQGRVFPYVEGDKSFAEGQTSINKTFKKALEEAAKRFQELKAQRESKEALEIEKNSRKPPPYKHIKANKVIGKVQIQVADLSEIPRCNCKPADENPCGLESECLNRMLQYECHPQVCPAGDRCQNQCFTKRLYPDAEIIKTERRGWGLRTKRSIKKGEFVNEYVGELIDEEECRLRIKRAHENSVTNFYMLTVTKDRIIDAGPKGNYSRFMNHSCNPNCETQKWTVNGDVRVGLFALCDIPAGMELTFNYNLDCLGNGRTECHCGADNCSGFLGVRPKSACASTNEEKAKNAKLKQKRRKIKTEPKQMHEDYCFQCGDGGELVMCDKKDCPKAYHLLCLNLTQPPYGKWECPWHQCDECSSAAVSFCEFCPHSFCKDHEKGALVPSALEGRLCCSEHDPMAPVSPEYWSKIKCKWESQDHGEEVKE
Chain of Protein N-lysine methyltransferase METTL21D (Homo sapiens) (Q9H867 whole entry): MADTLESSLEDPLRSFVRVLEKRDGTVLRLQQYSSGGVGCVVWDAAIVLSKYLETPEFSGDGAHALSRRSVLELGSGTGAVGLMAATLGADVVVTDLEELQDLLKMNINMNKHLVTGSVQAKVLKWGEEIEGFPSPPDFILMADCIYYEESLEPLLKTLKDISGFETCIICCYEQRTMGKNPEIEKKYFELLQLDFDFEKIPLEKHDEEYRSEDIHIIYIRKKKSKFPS

Compound: CCN(C(=O)CO)[C@H]1CN(/C(=N\C#N)Nc2cccc(OC(F)F)c2)N=C1c1ccc(Cl)c(Cl)c1
- inhibition [1]: inactive
- inhibition [2]: inactive
- inhibition [3]: inactive
- inhibition [4]: Active
- inhibition [5]: inactive
- Activity (Mus musculus [6]): Non-toxic
- inhibition [7]: inactive
- inhibition [8]: inactive
- Activity (KYSE-150 [9]): inactive
- inhibition [10]: inactive
- Time (Mus musculus [11]): 9 h
- Activity (A2780): inactive
- T/C (Mus musculus [12]): 0.43
- Activity (KYSE-150 [13]): Active
- T/C (Mus musculus [14]): 1
- inhibition [15]: inactive
- inhibition [16]: inactive
- T/C (Mus musculus [17]): 0.73
- Activity (KYSE-150 cell line): Active
- Activity (U2OS): Active
- inhibition [18]: inactive
- inhibition [19]: inactive
- inhibition [20]: inactive
- inhibition [21]: inactive
- inhibition [22]: inactive
- Activity (KYSE-150 [23]): Active
- inhibition [24]: inactive
- solubility [25]: 20 µg/mL (≈ 38.1 µM)
- inhibition [26]: inactive
